From ChEMBL document CHEMBL1821594, “Synthesis and anticancer evaluation of novel 2-cyclopropylimidazo[2,1-b][1,3,4]-thiadiazole derivatives” (2011)

How the values were obtained:
Format in all cases: functional
MDA-MB-231 = assay: Antitumor activity against human MDA-MB-231 cells after 48 hrs by SRB assay; conditions: MDA-MB-231, 48 h
How it was run: (§1)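 Cells grown in RPMI 1640 with 5% FBS and 2 mM L-glutamine and seeded at 5000–40,000 cells/well according to doubling time. They were preincubated 24 h at 37 °C, 5% CO2, then exposed to DMSO-solubilized compound for 48 h. Adherent cells were fixed with cold TCA (10% final), suspension cells with 16% final. Stained with 0.4% SRB; absorbance at 515 nm. Percent growth calculated against time-zero and control plates.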

RXF 393 = assay: Antitumor activity against human RXF393 cells after 48 hrs by SRB assay; conditions: RXF 393, 48 h; how it was run: as §1
MDA-MB-435 = assay: Antitumor activity against human MDA-MB-435 cells after 48 hrs by SRB assay; conditions: MDA-MB-435, 48 h; how it was run: as §1
SN12C = assay: Antitumor activity against human SN12C cells after 48 hrs by SRB assay; how it was run: as §1
CAKI-1 = assay: Antitumor activity against human Caki1 cells after 48 hrs by SRB assay; conditions: CAKI-1, 48 h; how it was run: as §1
IGROV-1 = assay: Antitumor activity against human IGROV1 cells after 48 hrs by SRB assay; conditions: IGROV-1, 48 h; how it was run: as §1
OVCAR-5 = assay: Antitumor activity against human OVCAR5 cells after 48 hrs by SRB assay; conditions: OVCAR-5, 48 h; how it was run: as §1
SW-620 = assay: Antitumor activity against human SW620 cells after 48 hrs by SRB assay; conditions: SW-620, 48 h
How it was run: (§2)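 NCI-60 protocol. Cells were grown in RPMI 1640 with 5% FBS and 2 mM L-glutamine, plated at 5000–40,000 cells/well, and preincubated 24 h at 37 °C, 5% CO2. Time-zero plates were TCA-fixed. Compounds were in DMSO and incubated 48 h. Fixation used cold TCA (final 16% for suspension SR; final 10% for adherent lines 2-7). Plates were stained with 0.4% SRB in 1% acetic acid, solubilized in 10 mM Tris base, and read at 515 nm. Percent growth was calculated from Tz, C and Ti.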

NCI-H522 = assay: Antitumor activity against human NCI-H522 cells after 48 hrs by SRB assay; conditions: NCI-H522, 48 h; how it was run: as §1
LOX IMVI = assay: Antitumor activity against human LOXIMVI cells after 48 hrs by SRB assay; how it was run: as §1
NCI-H226 = assay: Antitumor activity against human NCI-H226 cells after 48 hrs by SRB assay; conditions: NCI-H226, 48 h; how it was run: as §1
SNB-75 = assay: Antitumor activity against human SNB75 cells after 48 hrs by SRB assay; conditions: SNB-75, 48 h; how it was run: as §1
NCI-H322M = assay: Antitumor activity against human NCI-H322M cells after 48 hrs by SRB assay; how it was run: as §1
BT-549 = assay: Antitumor activity against human BT549 cells after 48 hrs by SRB assay; conditions: BT-549, 48 h; how it was run: as §1
HOP-62 = assay: Antitumor activity against human HOP62 cells after 48 hrs by SRB assay; conditions: HOP-62, 48 h; how it was run: as §1
OVCAR-3 = assay: Antitumor activity against human OVCAR3 cells after 48 hrs by SRB assay; conditions: OVCAR-3, 48 h; how it was run: as §1
PC-3 = assay: Antitumor activity against human PC3 cells after 48 hrs by SRB assay; conditions: PC-3, 48 h; how it was run: as §1
SF-539 = assay: Antitumor activity against human SF539 cells after 48 hrs by SRB assay; conditions: SF-539, 48 h; how it was run: as §1
HCT-15 = assay: Antitumor activity against human HCT15 cells after 48 hrs by SRB assay; conditions: HCT-15, 48 h; how it was run: as §1
T47D = assay: Antitumor activity against human T47D cells after 48 hrs by SRB assay; how it was run: as §2
Malme-3M = assay: Antitumor activity against human MALME-3M cells after 48 hrs by SRB assay; how it was run: as §1
OVCAR-4 = assay: Antitumor activity against human OVCAR4 cells after 48 hrs by SRB assay; conditions: OVCAR-4, 48 h; how it was run: as §1
SK-OV-3 = assay: Antitumor activity against human SKOV3 cells after 48 hrs by SRB assay; conditions: SK-OV-3, 48 h; how it was run: as §1
SR = assay: Antitumor activity against human SR cells after 48 hrs by SRB assay; how it was run: as §2
SF-268 = assay: Antitumor activity against human SF268 cells after 48 hrs by SRB assay; conditions: SF-268, 48 h; how it was run: as §1
UO-31 = assay: Antitumor activity against human UO31 cells after 48 hrs by SRB assay; conditions: UO-31, 48 h; how it was run: as §2
UACC-257 = assay: Antitumor activity against human UACC257 cells after 48 hrs by SRB assay; conditions: UACC-257, 48 h; how it was run: as §2
HCC 2998 = assay: Antitumor activity against human HCC2998 cells after 48 hrs by SRB assay; conditions: HCC 2998, 48 h; how it was run: as §1
NCI-H460 = assay: Antitumor activity against human NCI-H460 cells after 48 hrs by SRB assay; conditions: NCI-H460, 48 h; how it was run: as §1
[1] = read-out: LC50 (the source's name)

`Clc1ccc(-c2nc3sc(C4CC4)nn3c2Br)cc1` showed a GI50 (MDA-MB-231) of 6.59 µM, a TGI (MDA-MB-231) greater than 100 µM and a CC50 (MDA-MB-231; [1]) greater than 100 µM. It also gave a GI50 (RXF 393) of 2.93 µM, a TGI (RXF 393) of 14.8 µM and a CC50 (RXF 393; [1]) greater than 100 µM. For the same compound, the GI50 (MDA-MB-435) was 6.08 µM, the TGI (MDA-MB-435) was greater than 100 µM and the CC50 (MDA-MB-435; [1]) was greater than 100 µM. It also gave a GI50 (SN12C) of 14.3 µM, a TGI (SN12C) greater than 100 µM and a CC50 (SN12C; [1]) greater than 100 µM. For the same compound, the GI50 (CAKI-1) was 9.69 µM, the TGI (CAKI-1) was greater than 100 µM and the CC50 (CAKI-1; [1]) was greater than 100 µM. For the same compound, the GI50 (IGROV-1) was 17.3 µM, the TGI (IGROV-1) was greater than 100 µM and the CC50 (IGROV-1; [1]) was greater than 100 µM. For the same compound, the GI50 (OVCAR-5) was 31.9 µM, the TGI (OVCAR-5) was greater than 100 µM and the CC50 (OVCAR-5; [1]) was greater than 100 µM. For the same compound, the GI50 (SW-620) was 6.88 µM, the TGI (SW-620) was greater than 100 µM and the CC50 (SW-620; [1]) was greater than 100 µM. The GI50 (NCI-H522) was 5.31 µM, the TGI (NCI-H522) was 55.4 µM and the CC50 (NCI-H522; [1]) was greater than 100 µM. It also gave a GI50 (LOX IMVI) of 9.2 µM, a TGI (LOX IMVI) greater than 100 µM and a CC50 (LOX IMVI; [1]) greater than 100 µM. For the same compound, the GI50 (NCI-H226) was 4.99 µM, the TGI (NCI-H226) was greater than 100 µM and the CC50 (NCI-H226; [1]) was greater than 100 µM. It also gave a GI50 (SNB-75) of 12.2 µM, a TGI (SNB-75) of 51.9 µM and a CC50 (SNB-75; [1]) greater than 100 µM. It also gave a GI50 (NCI-H322M) of 43.4 µM, a TGI (NCI-H322M) greater than 100 µM and a CC50 (NCI-H322M; [1]) greater than 100 µM. The GI50 (BT-549) was 4.07 µM, the TGI (BT-549) was greater than 100 µM and the CC50 (BT-549; [1]) was greater than 100 µM. It also gave a GI50 (HOP-62) of 38.1 µM, a TGI (HOP-62) greater than 100 µM and a CC50 (HOP-62; [1]) greater than 100 µM. For the same compound, the GI50 (OVCAR-3) was 4.63 µM, the TGI (OVCAR-3) was greater than 100 µM and the CC50 (OVCAR-3; [1]) was greater than 100 µM. The GI50 (PC-3) was 2.22 µM, the TGI (PC-3) was greater than 100 µM and the CC50 (PC-3; [1]) was greater than 100 µM. The GI50 (SF-539) was 6.78 µM, the TGI (SF-539) was greater than 100 µM and the CC50 (SF-539; [1]) was greater than 100 µM. For the same compound, the GI50 (HCT-15) was 2.02 µM, the TGI (HCT-15) was greater than 100 µM and the CC50 (HCT-15; [1]) was greater than 100 µM. It also gave a GI50 (T47D) of 4.49 µM, a TGI (T47D) of 73.5 µM and a CC50 (T47D; [1]) greater than 100 µM. For the same compound, the GI50 (Malme-3M) was 8.79 µM, the TGI (Malme-3M) was greater than 100 µM and the CC50 (Malme-3M; [1]) was greater than 100 µM. For the same compound, the GI50 (OVCAR-4) was 12.7 µM, the TGI (OVCAR-4) was 82.1 µM and the CC50 (OVCAR-4; [1]) was greater than 100 µM. For the same compound, the GI50 (SK-OV-3) was 35 µM, the TGI (SK-OV-3) was greater than 100 µM and the CC50 (SK-OV-3; [1]) was greater than 100 µM. It also gave a GI50 (SR) of 2.9 µM, a TGI (SR) greater than 100 µM and a CC50 (SR; [1]) greater than 100 µM. It also gave a GI50 (SF-268) of 19.3 µM, a TGI (SF-268) greater than 100 µM and a CC50 (SF-268; [1]) greater than 100 µM. It also gave a GI50 (UO-31) of 16.4 µM, a TGI (UO-31) greater than 100 µM and a CC50 (UO-31; [1]) greater than 100 µM. For the same compound, the GI50 (UACC-257) was 4.14 µM, the TGI (UACC-257) was greater than 100 µM and the CC50 (UACC-257; [1]) was greater than 100 µM. It also gave a GI50 (HCC 2998) of 8.19 µM, a TGI (HCC 2998) greater than 100 µM and a CC50 (HCC 2998; [1]) greater than 100 µM. The GI50 (NCI-H460) was 5.25 µM, the TGI (NCI-H460) was greater than 100 µM and the CC50 (NCI-H460; [1]) was greater than 100 µM.
